# According to ChEMBL document CHEMBL1142709, “Discovery and evaluation of 2-anilino-5-aryloxazoles as a novel class of VEGFR2 kinase inhibitors” (J Med Chem, 2005):
# pIC50: −log10 of the molar value.
# Tests used:
# [1] = Distribution at steady state was determined in dogs dosed at […] and 1 mg/kg po in 0.5% HPMC w/0.1%Tween 80 (n=2); format: ADME, organism-based, Canis lupus familiaris; conditions: dog, in vivo, iv, read-out: Vdss
# [2] = Distribution at steady state was determined in rats dosed at […] iv in 10% HP-alpha-cyclodextrin in 0.05 M acetic acid and 10 mg/kg po in 0.5% HPMCw/0.1% Tween 80 (n=3); format: ADME, organism-based; conditions: rat, in vivo, read-out: Vdss
# [3] = Half life in dogs dosed at 1 mg/kg iv in 40% […] and 1 mg/kg po in 0.5% HPMC w/0.1%Tween 80 (n=2); format: ADME, organism-based, Canis lupus familiaris; conditions: dog, in vivo
# Procedure, shortened: (§1)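 Male beagle dogs (n = 2). IV 1 mg/kg in 40% SBE-β-cyclodextrin and oral gavage 1 mg/kg in 0.5% HPMC/0.1% Tween 80, dose volume 0.5 mL/kg. Plasma precipitated with four volumes of acetonitrile and analysed by HPLC/MS. Parameters are averages of two dogs.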
# [4] = Half life in rats dosed at […] iv in 10% HP-alpha-cyclodextrin in 0.05 M acetic acid and 10 mg/kg po in 0.5% HPMCw/0.1% Tween 80 (n=3); format: ADME, organism-based; conditions: rat, in vivo
# [5] = Bioavailability of compound was determined in dogs dosed at 1 mg/kg iv in 40% […] and 1 mg/kg po in 0.5% HPMC w/0.1%Tween 80 (n=2); format: ADME, organism-based, Canis lupus familiaris; conditions: dog, in vivo; procedure, shortened: as §1
# [6] = Bioavailability of compound was determined in rats dosed at […] iv in 10% HP-alpha-cyclodextrin in 0.05 M acetic acid and 10 mg/kg po in 0.5% HPMCw/0.1% Tween 80 (n=3); format: ADME, organism-based; conditions: rat, in vivo
# [7] = Inhibition of basic FGF-induced proliferation of human umbilical vein endothelial cells; format: functional, cell-based; conditions: Endothelial cell
# HT-29 = test: In vitro inhibition of human colon tumor HT-29 cell proliferation; format: functional, cell-based
# [8] = Peak plasma concentration in mice following oral administration of an aqueous solution of the bis-mesylate salt of the compound; format: ADME, organism-based; parameters: route oral; conditions: mouse
# Procedure, shortened: (§2)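 Male CD mice (n = 2) given the bis-mesylate salt as an aqueous solution at 100 mg/kg by oral gavage, dose volume 10 mL/kg. Plasma taken from blood kept on wet ice, stored at -20 °C, protein-precipitated with four volumes of acetonitrile and analysed by HPLC/MS.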
# [9] = Time at which peak plasma concentration is attained in mice following oral administration of an aqueous solution of the bis-mesylate salt of the compound; format: ADME, organism-based; conditions: mouse; procedure, shortened: as §2
# [10] = Area under concentration time curve in mice following oral administration of an aqueous solution of the bis-mesylate salt of the compound; format: ADME; conditions: mouse, in vivo; procedure, shortened: as §2
smiles,measurement,setting,value
CCS(=O)(=O)c1ccc(OC)c(Nc2ncc(-c3cccc(-c4ccccn4)c3)o2)c1.CS(=O)(=O)O,Vd,[1],3.74 L/kg
same,Vd,[2],1.03 L/kg
same,half-life,[3],3.5 h
same,half-life,[4],1.6 h
same,bioavailability,[5],7%
same,bioavailability,[6],11%
c1ccc(Nc2ncc(-c3ccccc3)o2)cc1 [GW549390X],pIC50,[7],4.62
CCS(=O)(=O)c1ccc(OC)c(Nc2ncc(-c3cccc(-c4ccccc4Cl)c3)o2)c1,pIC50,[7],5.96
CCS(=O)(=O)c1ccc(OC)c(Nc2ncc(-c3cccc(-c4ccccn4)c3)o2)c1,pIC50,[7],5.24
same,pIC50,HT-29,5.35
same,Cmax,[8],35 µM
same,Tmax,[9],4 h
same,AUC,[10],102 µg·h/mL
Clc1ccc(Nc2nnc(Cc3ccncc3)c3ccccc23)cc1 [VATALANIB],pIC50,[7],4.60
COc1cc2/c(=N/c3ccc(Br)cc3F)nc[nH]c2cc1OCC1CCN(C)CC1 [VANDETANIB],pIC50,[7],5.92
